According to ChEMBL document CHEMBL3108700, “Designing anti-inflammatory drugs from parasitic worms: a synthetic small molecule analogue of the Acanthocheilonema viteae product ES-62 prevents development of collagen-induced arthritis” (J Med Chem, 2013):
The source made the active and inactive calls.

Legend:
[1] = target: T1, Toll-like receptor 9 (Mus musculus) (UniProt Q9EQU3); test: Inhibition of TLR9 in BALB/c mouse BMDM assessed as downregulation of CpG-stimulated IL-12p40 level at 5 ug/ml preincubated for 18 hrs followed by CpG challenge measured after 24 hrs by ELISA relative to control
T1 sequence (whole entry): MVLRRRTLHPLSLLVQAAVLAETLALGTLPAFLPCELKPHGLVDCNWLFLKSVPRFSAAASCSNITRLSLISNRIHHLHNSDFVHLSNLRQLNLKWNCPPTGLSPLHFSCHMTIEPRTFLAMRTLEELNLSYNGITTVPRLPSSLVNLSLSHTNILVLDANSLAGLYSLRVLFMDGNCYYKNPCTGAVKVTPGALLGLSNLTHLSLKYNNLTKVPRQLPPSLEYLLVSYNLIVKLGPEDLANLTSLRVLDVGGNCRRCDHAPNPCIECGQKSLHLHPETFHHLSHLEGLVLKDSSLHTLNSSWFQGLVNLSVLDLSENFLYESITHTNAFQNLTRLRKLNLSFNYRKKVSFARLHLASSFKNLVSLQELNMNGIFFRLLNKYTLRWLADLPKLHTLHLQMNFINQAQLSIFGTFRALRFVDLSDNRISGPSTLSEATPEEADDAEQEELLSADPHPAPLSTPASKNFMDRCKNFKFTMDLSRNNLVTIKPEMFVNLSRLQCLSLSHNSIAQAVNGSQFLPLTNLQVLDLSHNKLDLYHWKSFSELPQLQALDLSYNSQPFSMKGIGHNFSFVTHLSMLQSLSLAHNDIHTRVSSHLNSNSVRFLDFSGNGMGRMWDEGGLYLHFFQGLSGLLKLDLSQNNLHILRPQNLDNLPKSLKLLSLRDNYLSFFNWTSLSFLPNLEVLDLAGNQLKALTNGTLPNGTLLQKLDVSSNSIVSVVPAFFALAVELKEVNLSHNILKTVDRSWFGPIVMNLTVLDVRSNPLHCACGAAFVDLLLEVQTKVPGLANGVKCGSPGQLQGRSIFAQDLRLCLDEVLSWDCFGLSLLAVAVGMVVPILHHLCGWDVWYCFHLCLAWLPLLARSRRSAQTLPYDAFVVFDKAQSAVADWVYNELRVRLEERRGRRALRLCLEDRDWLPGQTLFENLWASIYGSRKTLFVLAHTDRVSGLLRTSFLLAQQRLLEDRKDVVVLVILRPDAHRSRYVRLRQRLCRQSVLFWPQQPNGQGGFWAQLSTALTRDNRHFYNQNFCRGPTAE
How it was run: (§1)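 BALB/c male bone marrow macrophages were differentiated 7 days with L929 supernatant (≥99% CD11b+/F4/80+). Cells were plated at 2 × 10^5/well in triplicate, rested overnight, and given compounds at 5 μg/mL for 18 h. They were then stimulated with 100 ng/mL S. minnesota LPS, 10 ng/mL Pam3CSK4 (BLP) or 0.01 μM CpG for 24 h. Supernatant IL-12p40 and IL-6 were measured by ELISA (sensitivity 16 pg/mL).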

[2] = target: T1, Toll-like receptor 9 (Mus musculus); test: Inhibition of TLR9 in BALB/c mouse BMDM assessed as downregulation of CpG-stimulated IL-6 level at 5 ug/ml preincubated for 18 hrs followed by CpG challenge measured after 24 hrs by ELISA relative to control; how it was run: as §1
Mus musculus [3] = test: Antiinflammatory activity in DBA/1 mouse collagen-induced arthritis model assessed as reduction in number of PMA/ionomycin-stimulated CD4+ T cells expressing IL-17 at 50 ug/kg, sc administered 2 days prior to collagen challenge continued till day 21 post collagen challenge by flow cytometric analysis relative to control; type: functional, organism-based; details: T-cell
How it was run: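 CIA mice given test agent (1 μg/dose) or PBS subcutaneously on days −2, 0 and 21. Draining lymph node cells (10^6/mL) in complete RPMI were stimulated ± 50 ng/mL PMA plus 500 ng/mL ionomycin, with 10 μg/mL brefeldin A for 5 h at 37 °C. Cells were surface-stained for CD4, CD8 and γδ, fixed and permeabilized, then stained for intracellular IFNγ and IL-17A. Gating used isotype controls. Cell numbers per individual mouse; naive n = 7, treated groups n = 13.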

Mus musculus [4] = test: Antiinflammatory activity in DBA/1 mouse collagen-induced arthritis model assessed as reduction of hind paw width at 50 ug/kg, sc administered 2 days prior to collagen challenge continued till day 21 post collagen challenge; type: functional, organism-based
How it was run: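 Collagen-induced arthritis mice were dosed subcutaneously (1 μg/dose) or given PBS on days −2, 0 and 21. Arthritis was scored clinically and hind paw width measured. Incidence was the % of mice with severity score ≥2 (cumulative) or ≥4 (high score). Results are mean ± SEM. Scores n = 13 per group, pooled from two experiments; paw width n = 7, from a single experiment.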

[5] = target: T2, Toll-like receptor 4 (Mus musculus) (UniProt Q9QUK6); test: Inhibition of TLR4 in ovalbumin pulsed C57BL/6 mouse BMDC co-cultured with OT-2 CD4+ T cells assessed as reduction of LPS-induced IL-17 production at 5 ug/mL after 3 days by ELISA; type: cell-based; details: T-cell
T2 sequence (whole entry): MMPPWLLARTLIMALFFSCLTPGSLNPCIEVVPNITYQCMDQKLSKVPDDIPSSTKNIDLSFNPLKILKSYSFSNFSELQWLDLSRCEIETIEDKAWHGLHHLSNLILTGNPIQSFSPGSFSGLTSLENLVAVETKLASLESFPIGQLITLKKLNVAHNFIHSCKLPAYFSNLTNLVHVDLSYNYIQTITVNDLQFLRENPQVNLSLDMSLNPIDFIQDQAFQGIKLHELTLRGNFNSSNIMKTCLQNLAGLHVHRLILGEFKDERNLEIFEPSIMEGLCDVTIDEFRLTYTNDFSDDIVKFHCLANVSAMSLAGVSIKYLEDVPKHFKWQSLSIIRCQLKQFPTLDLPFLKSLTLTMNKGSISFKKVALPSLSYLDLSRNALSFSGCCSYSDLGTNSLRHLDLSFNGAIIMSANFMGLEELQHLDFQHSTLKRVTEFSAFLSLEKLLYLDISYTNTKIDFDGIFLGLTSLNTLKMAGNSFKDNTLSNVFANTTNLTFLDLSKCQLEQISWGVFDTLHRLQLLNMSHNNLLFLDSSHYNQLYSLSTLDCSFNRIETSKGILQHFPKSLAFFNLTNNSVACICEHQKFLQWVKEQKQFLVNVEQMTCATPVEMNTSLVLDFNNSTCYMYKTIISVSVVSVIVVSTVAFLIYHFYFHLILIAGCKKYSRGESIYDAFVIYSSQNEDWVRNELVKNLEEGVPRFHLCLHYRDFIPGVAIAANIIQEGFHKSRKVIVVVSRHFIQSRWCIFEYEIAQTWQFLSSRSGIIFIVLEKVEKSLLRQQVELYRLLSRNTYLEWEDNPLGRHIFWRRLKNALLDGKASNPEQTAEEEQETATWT
How it was run: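 C57BL/6 bone marrow DCs ± compound (5 μg/mL) were treated ± LPS, pulsed with OVA peptide, and cocultured 3 days with naive OT-II CD4+ T cells. IL-17A was measured by ELISA. Responses were normalized to the LPS response at 10, 100 and 300 nM OVA. Values are mean ± SEM, pooled from four experiments.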

CN(C)CCS(=O)(=O)Cc1ccc(Br)cc1
active: inhibition [1] | inhibition [2] | Activity (Mus musculus [3]) | Activity (Mus musculus [4]) | inhibition [5]
